The RNAGym collection of RNA variant scans (doi:10.1126/science.aae0568)
Fewer inactive variants are shown than the library holds.

B1: tRNA (parent)
chain: GUUCCGUUGGCGUAAUGGUAACGCGUCUCCCUCCUAAGGAGAAGACUGCGGGUUCGAGUCCCGUACGGAACG

Variants of: B1
Assay: yeast fitness relative to wild type (ratio to wild type); higher = fitter; tRNA-Arg(CCU), competitive growth, 37 C, YPD
How it was run: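 Gene amplicons from the start population and from each of six end populations were read by 100-nucleotide paired-end sequencing. Those end populations came from pooled Saccharomyces cerevisiae strains carrying tRNA-Arg(CCU) gene variants at the native locus, competed in YPD at 37°C for 24 hours. Fitness relative to wild type was worked out from changes in genotype frequencies. Genotypes needed ≥ 100 starting reads, and estimates < 0.5 were set to 0.5.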

Variant	yeast fitness
C4A C27U A42U C62U	≤ 0.5
C4A C27U U28G C33G A36G	0.533
C4A C27U U28G C33G A36G G50C C66U	≤ 0.5
C4A C27U U28G C33G A36G G56C	≤ 0.5
C4A C29A	0.637
C4A C29G A37C U54A	≤ 0.5
C4A C29G G50A	≤ 0.5
C4A C29U C33A A36C A42C A45G	≤ 0.5
C4A C29U G67A A70U	≤ 0.5
C4A C30A	0.837
C4A C30A A40G G48A	≤ 0.5
C4A C30G	0.661
C4A C31G A40U A65U G68C	0.595
C4A C31G A45G G50C	0.576
C4A C31G C46U	0.677
C4A C31G C62G G68C	≤ 0.5
C4A C31U C34A A40G	≤ 0.5
C4A C31U G44A A45U	0.574
C4A C33A C60A	≤ 0.5
C4A C33G U47A	0.625
C4A C33U	0.754
C4A C34A C62G	≤ 0.5
C4A C34G A70G	≤ 0.5
C4A C46G C55G	≤ 0.5

Variant	yeast fitness
C4A C46G C61A	0.522
C4A C46U C55U	≤ 0.5
C4A C46U G68A	0.887
C4A C49G G63C	0.9
C4A C55G	0.55
C4A C55G C61U	≤ 0.5
C4A C55U	0.943
C4A C60U	0.825
C4A C61A G67A	≤ 0.5
C4A C66A	0.569
C4A G6A A21C C24U A43G	≤ 0.5
C4A G6A A40G U53G C62G C66U	0.6
C4A G6A C30A A65G	≤ 0.5
C4A G6A G50A	≤ 0.5
C4A G6A G67U	≤ 0.5
C4A G6A G68A	≤ 0.5
C4A G9A C22A C27G	≤ 0.5
C4A G9A C22A C27G U54A	≤ 0.5
C4A G9A G18C C22A A69C	≤ 0.5
C4A G9A U13G C22U C61A A70C	≤ 0.5
C4A G9C C11G C30A C55A C62A	≤ 0.5
C4A G9C C30A G39A C61G	≤ 0.5
C4A G10A A21G C22G A65G	≤ 0.5
C4A G10A C31A	≤ 0.5

Variant	yeast fitness
C4A G10A G50A	≤ 0.5
C4A G10C A57U	≤ 0.5
C4A G12C	0.679
C4A G12C U19C C24G A43U C61A	0.502
C4A G17A C24G G63C	0.64
C4A G17A C27G G63A	≤ 0.5
C4A G17A C62A	≤ 0.5
C4A G17A G41A U54A A57C	≤ 0.5
C4A G17A G51C	≤ 0.5
C4A G17A G51C G63A	≤ 0.5
C4A G17C	0.629
C4A G17C G23C A45C U54C	≤ 0.5
C4A G17U C46A	0.645
C4A G18A	0.78
C4A G18C	0.58
C4A G18C A43C C62G A65C C66A	≤ 0.5
C4A G18C C33G	0.591
C4A G18C C33U U59A	≤ 0.5
C4A G23A A40C	≤ 0.5
C4A G23A U28A	≤ 0.5
C4A G23A U28A G48A A70C	≤ 0.5
C4A G23C C24U A65G	0.556
C4A G25C C61A	0.694
C4A G38C	0.652

Variant	yeast fitness
C4A G39C G41C G56C	≤ 0.5
C4A G39C G44C G52C	0.685
C4A G41A A42C G50C A70G	≤ 0.5
C4A G41C C49U	≤ 0.5
C4A G44C G51A G58C U59A	≤ 0.5
C4A G48C	0.749
C4A G48C G51C A57U G68C	≤ 0.5
C4A G51C	0.547
C4A G51C C66U	≤ 0.5
C4A G56A C62U	0.626
C4A G56U	0.786
C4A G63C	0.748
C4A G67U	0.843
C4A G68C	0.808
C4A U7A U8A C60A	≤ 0.5
C4A U7A U8A U35C C60A	≤ 0.5
C4A U7A U8G A45C A65G C66G	≤ 0.5
C4A U7C G41A C49A U54C	≤ 0.5
C4A U8A G12C U19C C30U	≤ 0.5
C4A U8C C24G G44C G68U	≤ 0.5
C4A U8C C49U C55A C66U	≤ 0.5
C4A U8C G18C C33U	≤ 0.5
C4A U8C G51C	≤ 0.5
C4A U8G A69U	≤ 0.5

Variant	yeast fitness
C4A U13A G18A G52A C55G A69U	≤ 0.5
C4A U13A G58C A69U	0.655
C4A U13C G23C C34G A45G U53C U64A	0.675
C4A U13G C24U A42G G52A	0.601
C4A U16A A37G A69U	≤ 0.5
C4A U16A A43C C46U	≤ 0.5
C4A U16A C30G C31U	≤ 0.5
C4A U16C C33U A42G	≤ 0.5
C4A U16C C34U C61A	≤ 0.5
C4A U16C G17A U32C	≤ 0.5
C4A U16G C30A	0.62
C4A U19A A40U G48C	≤ 0.5
C4A U19A C27U G67A	0.573
C4A U19C U35C G48A	≤ 0.5
C4A U19G A36C	0.506
C4A U19G A70C	0.854
C4A U19G C30G	≤ 0.5
C4A U19G U35C U53C	≤ 0.5
C4A U26A	0.683
C4A U26A A36C C49G	0.583
C4A U26A A45U	0.656
C4A U26C C27G C33G A37U G41A A57G C62G	≤ 0.5
C4A U26G C29G U47G U59G	≤ 0.5
C4A U28A C31G U35A U47A U54A	≤ 0.5

Variant	yeast fitness
C4A U28G	0.681
C4A U32C C46A	0.697
C4A U32C C46G C62A	≤ 0.5
C4A U32G A45G A69U	≤ 0.5
C4A U35C G44C	≤ 0.5
C4A U35C G48C C55U G56A	0.51
C4A U47C	0.773
C4A U64A	0.815
C4G	1.01
C4G A14C G25C U32C A45U A57U	≤ 0.5
C4G A14C G48C A69U A70G	≤ 0.5
C4G A14C G50C G56C	≤ 0.5
C4G A14G C27U A42U	≤ 0.5
C4G A14G C30G G63C	≤ 0.5
C4G A14G C31A	0.528
C4G A14G U64C	≤ 0.5
C4G A14U A20G A21C	0.55
C4G A14U A37U U53C A69U	≤ 0.5
C4G A15C C30A A42C G56A A57U	≤ 0.5
C4G A15C U26G G41C A69U	≤ 0.5
C4G A15G	0.732
C4G A15G A20G G23A C34G G67A	≤ 0.5
C4G A15G C22G G23A C49A	≤ 0.5
C4G A15G G17A C34A	≤ 0.5

Variant	yeast fitness
C4G A15G G17C C34A	0.598
C4G A15G G23A C34G G67A	0.556
C4G A15G U26G	≤ 0.5
C4G A15U A21G G48A G50C	≤ 0.5
C4G A20C U26G C33U G44C U59A	≤ 0.5
C4G A20G G51C	0.66
C4G A20U C46U	0.614
C4G A20U G56C	≤ 0.5
C4G A21C C22A C27G C34U G56A G67C	≤ 0.5
C4G A21G A45U C49U	≤ 0.5
C4G A21G C31G C33G	≤ 0.5
C4G A21G U32A	0.672
C4G A21U U54G	0.607
C4G A36G	0.939
C4G A36G G38A A40U	≤ 0.5
C4G A36U C46G C62A A69C	≤ 0.5
C4G A37G A43G A69U	≤ 0.5
C4G A37U	0.681
C4G A37U C60U	≤ 0.5
C4G A40G C55U	≤ 0.5
C4G A40U A42C A57C	≤ 0.5
C4G A40U A69U	0.72
C4G A40U C66G	0.624
